Reference: ChEMBL document CHEMBL3046847, “Synthesis and in vitro antiproliferative activity of novel 12(H)-quino[3,4-b][1,4]benzothiazine derivatives” (Med Chem Res, 2013)
In brackets after ≈: the same amount, converted by molar mass.

Tests used:
[1] = system: C32; experiment: Cytotoxicity against Homo sapiens (human) C32 cells assessed as cell viability after 72 hr by WST-1 assay; assay type: functional, cell-based
How it was run: (§1)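 Cells grown in D-MEM with 12 % FCS, streptomycin and penicillin at 37 °C, 5 % CO2, seeded at 1×10^4 cells/well. Exposed to compounds at 0–100 μg/ml for 72 h, then incubated with WST-1 for 2 h. Absorbance was read at 450 nm against a background control. Values are means of at least two independent experiments run in triplicate.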

[2] = system: SNB-19; experiment: Cytotoxicity against Homo sapiens (human) SNB19 cells assessed as cell viability after 72 hr by WST-1 assay; assay type: functional, cell-based; how it was run: as §1
[3] = Homo sapiens, C32, 72 h, read-out: IC50
[4] = Homo sapiens, SNB-19, 72 h, read-out: IC50

Row | Compound | IC50 [1, 3] [µg/mL] | IC50 ([2]; snb-19) | IC50 [2, 4] [µg/mL] | IC50 ([1]; c32)
1 | Cc1ccc2c(c1)Sc1cnc3ccccc3c1N2 | 8.7 (≈ 32.9 µM) | Not Active |  | 
2 | CN(C)CCCN1c2cccnc2Sc2cnc3ccccc3c21 | 6.5 (≈ 19.3 µM) |  | 8.2 (≈ 24.4 µM) | 
3 | Cc1cccc2c1Nc1c(cnc3ccccc13)S2 |  | Not Active |  | Not Active
4 | Clc1ccc2c(c1)Sc1cnc3ccccc3c1N2 | 7.8 (≈ 27.4 µM) | Not Active |  | 
5 | c1ccc2c(c1)Sc1cnc3ccccc3c1N2CCN1CCCCC1 | 5.6 (≈ 15.5 µM) |  | 6.7 (≈ 18.5 µM) | 
6 | Fc1ccc2c(c1)Sc1cnc3ccccc3c1N2 | 9.4 (≈ 35 µM) | Not Active |  | 
7 | c1cnc2c(c1)Nc1c(cnc3ccccc13)S2 | 8.7 (≈ 34.6 µM) |  | 10.2 (≈ 40.6 µM) | 
8 | c1ccc2c(c1)Nc1c(cnc3ccccc13)S2 | 8.9 (≈ 35.6 µM) |  | 9.6 (≈ 38.3 µM) | 
9 | Brc1ccc2c(c1)Sc1cnc3ccccc3c1N2 | 8.6 (≈ 26.1 µM) | Not Active |  | 
10 | Cc1ccc2c(c1)Sc1cnc3ccccc3c1N2CCN1CCCCC1 | 6.9 (≈ 18.4 µM) |  | 6.6 (≈ 17.6 µM) | 
11 | c1cnc2c(c1)N(CCN1CCCCC1)c1c(cnc3ccccc13)S2 | 7.9 (≈ 21.8 µM) |  | 7.3 (≈ 20.1 µM) | 
12 | Fc1ccc2c(c1)Sc1cnc3ccccc3c1N2CCN1CCCCC1 | 7 (≈ 18.4 µM) |  | 12.4 (≈ 32.7 µM) | 
